# ChEMBL document CHEMBL5724801, “EUbOPEN Chemogenomics Library - Multiplex” (2024)
# Several values for one entry are separate records, joined by “and”; a condition that tells them apart may be missing. Equal values may be shown once.
# Columns and labels:
# Fibroblast = test: Multiplex assay against human fibroblast; assay type: toxicity, cell-based
# How it was run: (§1)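 Live cells carried four stains from seeding: Hoechst33342, BioTracker Green Microtubule Cytoskeleton Dye, MitoTracker Red and Annexin V Alexa Fluor 680. They were imaged on a CQ1 microscope at 37°C and 5% CO2 after compound addition. Using CellPathfinder machine-learning gating, cells were split into Hoechst high-intensity objects or normal cells, normal cells into healthy, pyknosed or fragmented nuclei, and pyknosed cells into mitotic or apoptotic; tubulin, mitochondrial-mass and membrane-permeability phenotypes are per cents of healthy-nucleus cells.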
# HEK-293T = test: Multiplex assay against HEK293T; assay type: toxicity, cell-based; conditions: human; how it was run: as §1
# [1] = 12 h, 1 µM, compound concentration 1 uM
# [2] = 12 h, 10 µM, compound concentration 10 uM
# [3] = 24 h, 1 µM, compound concentration 1 uM
# [4] = 24 h, 10 µM, compound concentration 10 uM
# [5] = 48 h, 1 µM, compound concentration 1 uM
# [6] = 48 h, 10 µM, compound concentration 10 uM
structure (smiles),measurement,setting,value
CCCCCN1C(=O)C2(COc3cc4c(cc32)OCO4)c2ccccc21 (configuration not stated),Population Apoptotic (%),Fibroblast; [1],17.31% and 20.59%
same,Population Fragmented Nuclei (%),Fibroblast; [1],11.05% and 2.26%
same,Population Healthy Nuclei (%),Fibroblast; [1],61.58% and 82.35%
same,Population Hoechst High Intensity Objects (%),Fibroblast; [1],0%
same,Population Membrane Permeable-Phenotype (%),Fibroblast; [1],2.56% and 3.85%
same,Population Mitochondria Different-Phenotype (%),Fibroblast; [1],11.97% and 6.04%
same,Population Mitotic Cells (%),Fibroblast; [1],82.69% and 79.41%
same,Population Normal (%),Fibroblast; [1],100%
same,Population Pyknosed Nuclei (%),Fibroblast; [1],27.37% and 15.38%
same,Population Tubulin-Different-Phenotype (%),Fibroblast; [1],20.51% and 12.09%
same,Total Cell Count,Fibroblast; [1],190 and 221
same,Population Fragmented Nuclei (%),Fibroblast; [2],8.24% and 5.79%
same,Population Healthy Nuclei (%),Fibroblast; [2],54.95% and 72.97%
same,Population Hoechst High Intensity Objects (%),Fibroblast; [2],0%
same,Population Membrane Permeable-Phenotype (%),Fibroblast; [2],4% and 3.7%
same,Population Mitochondria Different-Phenotype (%),Fibroblast; [2],14% and 13.76%
same,Population Mitotic Cells (%),Fibroblast; [2],97.01% and 85.45%
same,Population Normal (%),Fibroblast; [2],100%
same,Population Pyknosed Nuclei (%),Fibroblast; [2],36.81% and 21.24%
same,Population Tubulin-Different-Phenotype (%),Fibroblast; [2],36% and 35.45%
same,Total Cell Count,Fibroblast; [2],182 and 259
same,Population Apoptotic (%),Fibroblast; [3],18.18% and 13.04%
same,Population Fragmented Nuclei (%),Fibroblast; [3],9.76% and 2.67%
same,Population Healthy Nuclei (%),Fibroblast; [3],74.15% and 87.11%
same,Population Hoechst High Intensity Objects (%),Fibroblast; [3],0%
same,Population Membrane Permeable-Phenotype (%),Fibroblast; [3],4.61% and 1.53%
same,Population Mitochondria Different-Phenotype (%),Fibroblast; [3],7.89% and 4.59%
same,Population Mitotic Cells (%),Fibroblast; [3],81.82% and 86.96%
same,Population Normal (%),Fibroblast; [3],100%
same,Population Pyknosed Nuclei (%),Fibroblast; [3],16.1% and 10.22%
same,Population Tubulin-Different-Phenotype (%),Fibroblast; [3],16.45% and 15.82%
same,Total Cell Count,Fibroblast; [3],205 and 225
same,Population Apoptotic (%),Fibroblast; [4],4.65% and 8.82%
same,Population Fragmented Nuclei (%),Fibroblast; [4],8.78% and 2.37%
same,Population Healthy Nuclei (%),Fibroblast; [4],70.24% and 84.19%
same,Population Hoechst High Intensity Objects (%),Fibroblast; [4],0%
same,Population Membrane Permeable-Phenotype (%),Fibroblast; [4],1.39% and 0.94%
same,Population Mitochondria Different-Phenotype (%),Fibroblast; [4],13.19% and 12.21%
same,Population Mitotic Cells (%),Fibroblast; [4],95.35% and 91.18%
same,Population Normal (%),Fibroblast; [4],100%
same,Population Pyknosed Nuclei (%),Fibroblast; [4],20.98% and 13.44%
same,Population Tubulin-Different-Phenotype (%),Fibroblast; [4],42.36% and 37.09%
same,Total Cell Count,Fibroblast; [4],205 and 253
same,Population Fragmented Nuclei (%),Fibroblast; [5],11.57% and 4.05%
same,Population Healthy Nuclei (%),Fibroblast; [5],82.41% and 89.64%
same,Population Hoechst High Intensity Objects (%),Fibroblast; [5],0%
same,Population Membrane Permeable-Phenotype (%),Fibroblast; [5],1.12% and 3.02%
same,Population Mitotic Cells (%),Fibroblast; [5],92.31% and 64.29%
same,Population Normal (%),Fibroblast; [5],100%
same,Population Pyknosed Nuclei (%),Fibroblast; [5],6.02% and 6.31%
same,Population Tubulin-Different-Phenotype (%),Fibroblast; [5],5.62% and 14.07%
same,Total Cell Count,Fibroblast; [5],216 and 222
same,Population Apoptotic (%),Fibroblast; [6],37.5% and 23.53%
same,Population Fragmented Nuclei (%),Fibroblast; [6],7.32% and 3.05%
same,Population Healthy Nuclei (%),Fibroblast; [6],84.88% and 90.46%
same,Population Hoechst High Intensity Objects (%),Fibroblast; [6],0%
same,Population Membrane Permeable-Phenotype (%),Fibroblast; [6],1.15% and 2.95%
same,Population Mitochondria Different-Phenotype (%),Fibroblast; [6],15.52% and 5.91%
same,Population Mitotic Cells (%),Fibroblast; [6],62.5% and 76.47%
same,Population Normal (%),Fibroblast; [6],100%
same,Population Pyknosed Nuclei (%),Fibroblast; [6],7.8% and 6.49%
same,Population Tubulin-Different-Phenotype (%),Fibroblast; [6],16.09% and 33.76%
same,Total Cell Count,Fibroblast; [6],205 and 262
same,Population Apoptotic (%),HEK-293T; [1],10.57% and 8.94%
same,Population Fragmented Nuclei (%),HEK-293T; [1],1.96% and 2%
same,Population Hoechst High Intensity Objects (%),HEK-293T; [1],0%
same,Population Membrane Permeable-Phenotype (%),HEK-293T; [1],0%
same,Population Mitotic Cells (%),HEK-293T; [1],89.43% and 91.06%
same,Population Normal (%),HEK-293T; [1],100%
same,Population Pyknosed Nuclei (%),HEK-293T; [1],40.2% and 82%
same,Total Cell Count,HEK-293T; [1],306 and 150
same,Population Apoptotic (%),HEK-293T; [2],8.79% and 6.67%
same,Population Fragmented Nuclei (%),HEK-293T; [2],0.63% and 1.94%
same,Population Hoechst High Intensity Objects (%),HEK-293T; [2],0.31% and 0%
same,Population Membrane Permeable-Phenotype (%),HEK-293T; [2],1.48% and 0%
same,Population Mitochondria Different-Phenotype (%),HEK-293T; [2],29.63% and 35.29%
same,Population Mitotic Cells (%),HEK-293T; [2],91.21% and 93.33%
same,Population Normal (%),HEK-293T; [2],99.69% and 100%
same,Population Pyknosed Nuclei (%),HEK-293T; [2],57.05% and 87.1%
same,Total Cell Count,HEK-293T; [2],320 and 155
same,Population Apoptotic (%),HEK-293T; [3],13.4% and 12.71%
same,Population Fragmented Nuclei (%),HEK-293T; [3],1.54% and 2.04%
same,Population Healthy Nuclei (%),HEK-293T; [3],79.73% and 37.76%
same,Population Hoechst High Intensity Objects (%),HEK-293T; [3],0% and 0.51%
same,Population Membrane Permeable-Phenotype (%),HEK-293T; [3],1.21% and 2.7%
same,Population Mitochondria Different-Phenotype (%),HEK-293T; [3],16.46% and 10.81%
same,Population Mitotic Cells (%),HEK-293T; [3],86.6% and 87.29%
